Laboratory results reported in ChEMBL document CHEMBL1641569, “Synthetic conjugates of genistein affecting proliferation and mitosis of cancer cells” (Bioorg Med Chem, 2011).
Active and inactive are the calls of the source. The calls are words filed in the database; no cut-off is given here.

Experiments:
HCT-116 [1] = assay: Cytotoxicity against human HCT116 cells after 72 hrs by MTT assay; format: functional, cell-based; conditions: HCT-116, 72 h
HCT-116 [2] = assay: Cell cycle arrest in human HCT116 cells assessed as accumulation at G2/M phase at 5 to 20 uM after 24 hrs by propidium iodide staining-based flow cytometry; format: functional
In short: (§1)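 Subconfluent cultures exposed continuously to compound; floating and trypsinized adherent cells pooled, PBS-washed, fixed in ice-cold 70% ethanol 30 min, RNase (100 µg/mL) treated, stained with propidium iodide, DNA content measured by flow cytometry to give G1, S, G2/M, apoptotic (sub-G1) and polyploid fractions. Experiments repeated at least twice.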

HCT-116 [3] = assay: Inhibition of mitosis in human HCT116 cells assessed as mitotic index at 20 uM after 24 hrs by fluorescence assay; format: functional
In short: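 Cells treated 24 h, collected as for cell cycle analysis, cytospun, fixed in cold methanol, stained with 3 µM DAPI; mitotic cells counted among 1000 cells under 40× objective. Mean ± SD from three independent experiments.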

[4] = Solubility of the compound at 20 uM
HCT-116 [5] = assay: Cell cycle arrest in human HCT116 cells assessed as accumulation at G2/M phase after 24 hrs by propidium iodide staining-based flow cytometry; format: functional; in short: as §1

CCCO[C@H]1C=C[C@@H](OC(C)=O)[C@H](C)O1
IC50 (HCT-116 [1]): 550 µM

O=c1c(-c2ccc(O)cc2)coc2cc(OCCCO)cc(O)c12
IC50 (HCT-116 [1]): 23.9 µM

CC(=O)OC[C@H]1O[C@H](OCCCOc2cc(O)c3c(=O)c(-c4ccc(O)cc4)coc3c2)C=C[C@@H]1OC(C)=O
IC50 (HCT-116 [1]): 19.9 µM

O=c1c(-c2ccc(O)cc2)coc2cc(OCCCCCO)cc(O)c12
IC50 (HCT-116 [1]): 6.92 µM
Activity (HCT-116 [2]): inactive
Activity (HCT-116 [3]): 3

CC(=O)OC[C@H]1O[C@@H](O[C@H]2C=C[C@@H](OCCOc3cc(O)c4c(=O)c(-c5ccc(O)cc5)coc4c3)O[C@@H]2COC(C)=O)[C@H](OC(C)=O)[C@@H](OC(C)=O)[C@H]1OC(C)=O
IC50 (HCT-116 [1]): > 20 µM
solubility [4]: Insoluble

CC(=O)O[C@@H]1C=C[C@H](OCCCCCOc2cc(O)c3c(=O)c(-c4ccc(O)cc4)coc3c2)O[C@H]1C
IC50 (HCT-116 [1]): 8.08 µM
Activity (HCT-116 [5]): Dose-dependent effect
Activity (HCT-116 [3]): 3.5
